Reference: ChEMBL document CHEMBL5356993, “Novel pyrazolo[3,4-d]pyrimidine derivatives: design, synthesis, anticancer evaluation, VEGFR-2 inhibition, and antiangiogenic activity” (RSC Med Chem, 2023)

Key:
T47D = test: Antiproliferative activity against human T47D cells assessed as cell growth inhibition at 10 uM incubated for 48 hrs by SRB assay relative to control; assay type: functional; conditions: read-out: GI
Method in brief: (§1)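 Cells pre-incubated 24 h at 37°C, 5% CO2, then exposed to compound (DMSO stock diluted in medium with 50 µg/mL gentamicin) for 48 h. Adherent cells fixed with cold TCA (final 10%, 60 min, 4°C); suspension cells fixed with 16% TCA final. Stained with 0.4% SRB in 1% acetic acid for 10 min, dye solubilized in 10 mM Trizma base, absorbance read at 515 nm. Growth calculated against time-zero and untreated control plates.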

A549 = test: Antiproliferative activity against human A549 cells assessed as cell growth inhibition at 10 uM incubated for 48 hrs by SRB assay relative to control; assay type: functional; conditions: read-out: GI
BT-549 = test: Antiproliferative activity against human BT-549 cells assessed as cell growth inhibition at 10 uM incubated for 48 hrs by SRB assay relative to control; assay type: functional; conditions: read-out: GI
OVCAR-8 = test: Antiproliferative activity against human OVCAR-8 cells assessed as cell growth inhibition at 10 uM incubated for 48 hrs by SRB assay relative to control; assay type: functional; conditions: read-out: GI
SK-MEL-2 = test: Antiproliferative activity against human SK-MEL-2 cells assessed as cell growth inhibition at 10 uM incubated for 48 hrs by SRB assay relative to control; assay type: functional; conditions: read-out: GI
Method in brief: (§2)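 Cells plated in 96-well plates at […] cells/well and preincubated 24 h at 37 °C, 5% CO2. Time-zero plates were TCA-fixed. Compound was diluted in medium with 50 µg/mL gentamicin and cells exposed for 48 h. Adherent cells fixed with 10% final TCA; suspension cells with 16% final TCA. Plates stained with 0.4% SRB in 1% acetic acid, dye solubilized in 10 mM Trizma, absorbance read at 515 nm. Percent growth calculated against time-zero and control.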

NCI-H23 = test: Antiproliferative activity against human NCI-H23 cells assessed as cell growth inhibition at 10 uM incubated for 48 hrs by SRB assay relative to control; assay type: functional; conditions: read-out: GI
UACC-257 = test: Antiproliferative activity against human UACC-257 cells assessed as cell growth inhibition at 10 uM incubated for 48 hrs by SRB assay relative to control; assay type: functional; conditions: read-out: GI; method in brief: as §1
NCI-H460 = test: Antiproliferative activity against human NCI-H460 cells assessed as cell growth inhibition at 10 uM incubated for 48 hrs by SRB assay relative to control; assay type: functional; conditions: read-out: GI
NCI-H322M = test: Antiproliferative activity against human NCI-H322M cells assessed as cell growth inhibition at 10 uM incubated for 48 hrs by SRB assay relative to control; assay type: functional; conditions: read-out: GI
K562 = test: Antiproliferative activity against human K562 cells assessed as cell growth inhibition at 10 uM incubated for 48 hrs by SRB assay relative to control; assay type: functional; conditions: read-out: GI
SW-620 = test: Antiproliferative activity against human SW620 cells assessed as cell growth inhibition at 10 uM incubated for 48 hrs by SRB assay relative to control; assay type: functional; conditions: read-out: GI; method in brief: as §1
HOP-92 = test: Antiproliferative activity against human HOP-92 cells assessed as cell growth inhibition at 10 uM incubated for 48 hrs by SRB assay relative to control; assay type: functional; conditions: read-out: GI; method in brief: as §2
MDA-MB-435 = test: Antiproliferative activity against human MDA-MB-435 cells assessed as cell growth inhibition at 10 uM incubated for 48 hrs by SRB assay relative to control; assay type: functional; conditions: read-out: GI
NCI-H226 = test: Antiproliferative activity against human NCI-H226 cells assessed as cell growth inhibition at 10 uM incubated for 48 hrs by SRB assay relative to control; assay type: functional; conditions: read-out: GI; method in brief: as §2
SK-MEL-5 = test: Antiproliferative activity against human SK-MEL-5 cells assessed as cell growth inhibition at 10 uM incubated for 48 hrs by SRB assay relative to control; assay type: functional; conditions: read-out: GI; method in brief: as §2
TK-10 = test: Antiproliferative activity against human TK-10 cells assessed as cell growth inhibition at 10 uM incubated for 48 hrs by SRB assay relative to control; assay type: functional; conditions: read-out: GI; method in brief: as §1
OVCAR-5 = test: Antiproliferative activity against human OVCAR-5 cells assessed as cell growth inhibition at 10 uM incubated for 48 hrs by SRB assay relative to control; assay type: functional; conditions: read-out: GI; method in brief: as §2
RXF 393 = test: Antiproliferative activity against human RXF 393 cells assessed as cell growth inhibition at 10 uM incubated for 48 hrs by SRB assay relative to control; assay type: functional; conditions: read-out: GI; method in brief: as §2
KM12 = test: Antiproliferative activity against human KM12 cells assessed as cell growth inhibition at 10 uM incubated for 48 hrs by SRB assay relative to control; assay type: functional; conditions: read-out: GI; method in brief: as §2
SF-539 = test: Antiproliferative activity against human SF-539 cells assessed as cell growth inhibition at 10 uM incubated for 48 hrs by SRB assay relative to control; assay type: functional; conditions: read-out: GI; method in brief: as §2
RPMI-8226 = test: Antiproliferative activity against human RPMI-8226 cells assessed as cell growth inhibition at 10 uM incubated for 48 hrs by SRB assay relative to control; assay type: functional; conditions: read-out: GI
EKVX = test: Antiproliferative activity against human EKVX cells assessed as cell growth inhibition at 10 uM incubated for 48 hrs by SRB assay relative to control; assay type: functional; conditions: read-out: GI
SK-OV-3 = test: Antiproliferative activity against human SK-OV-3 cells assessed as cell growth inhibition at 10 uM incubated for 48 hrs by SRB assay relative to control; assay type: functional; conditions: read-out: GI; method in brief: as §2
U-251 = test: Antiproliferative activity against human U-251 cells assessed as cell growth inhibition at 10 uM incubated for 48 hrs by SRB assay relative to control; assay type: functional; conditions: read-out: GI; method in brief: as §1
NCI/ADR-RES = test: Antiproliferative activity against human NCI-ADR-RES cells assessed as cell growth inhibition at 10 uM incubated for 48 hrs by SRB assay relative to control; assay type: functional; conditions: read-out: GI
MDA-MB-468 = test: Cytotoxicity against human MDA-MB-468 cells assessed as cell growth inhibition incubated for 72 hrs by MTT assay; assay type: functional, cell-based; conditions: MDA-MB-468, 72 h
[1] = target: Vascular endothelial growth factor receptor 2 (Homo sapiens, UniProt P35968); test: Inhibition of VEGFR-2 (unknown origin) incubated for 45 mins by Kinase-Glo Max assay
[2] = Selectivity index, ratio of IC50 for human MCF-10A cells to IC50 for human MDA-MB-468 cells; conditions: MCF-10A cells versus MDA-MB-468 cells
[3] = Cytotoxicity against human MCF-10A cells assessed as cell growth inhibition incubated for 72 hrs by MTT assay

Vascular endothelial growth factor receptor 2, sequence (P35968 whole entry): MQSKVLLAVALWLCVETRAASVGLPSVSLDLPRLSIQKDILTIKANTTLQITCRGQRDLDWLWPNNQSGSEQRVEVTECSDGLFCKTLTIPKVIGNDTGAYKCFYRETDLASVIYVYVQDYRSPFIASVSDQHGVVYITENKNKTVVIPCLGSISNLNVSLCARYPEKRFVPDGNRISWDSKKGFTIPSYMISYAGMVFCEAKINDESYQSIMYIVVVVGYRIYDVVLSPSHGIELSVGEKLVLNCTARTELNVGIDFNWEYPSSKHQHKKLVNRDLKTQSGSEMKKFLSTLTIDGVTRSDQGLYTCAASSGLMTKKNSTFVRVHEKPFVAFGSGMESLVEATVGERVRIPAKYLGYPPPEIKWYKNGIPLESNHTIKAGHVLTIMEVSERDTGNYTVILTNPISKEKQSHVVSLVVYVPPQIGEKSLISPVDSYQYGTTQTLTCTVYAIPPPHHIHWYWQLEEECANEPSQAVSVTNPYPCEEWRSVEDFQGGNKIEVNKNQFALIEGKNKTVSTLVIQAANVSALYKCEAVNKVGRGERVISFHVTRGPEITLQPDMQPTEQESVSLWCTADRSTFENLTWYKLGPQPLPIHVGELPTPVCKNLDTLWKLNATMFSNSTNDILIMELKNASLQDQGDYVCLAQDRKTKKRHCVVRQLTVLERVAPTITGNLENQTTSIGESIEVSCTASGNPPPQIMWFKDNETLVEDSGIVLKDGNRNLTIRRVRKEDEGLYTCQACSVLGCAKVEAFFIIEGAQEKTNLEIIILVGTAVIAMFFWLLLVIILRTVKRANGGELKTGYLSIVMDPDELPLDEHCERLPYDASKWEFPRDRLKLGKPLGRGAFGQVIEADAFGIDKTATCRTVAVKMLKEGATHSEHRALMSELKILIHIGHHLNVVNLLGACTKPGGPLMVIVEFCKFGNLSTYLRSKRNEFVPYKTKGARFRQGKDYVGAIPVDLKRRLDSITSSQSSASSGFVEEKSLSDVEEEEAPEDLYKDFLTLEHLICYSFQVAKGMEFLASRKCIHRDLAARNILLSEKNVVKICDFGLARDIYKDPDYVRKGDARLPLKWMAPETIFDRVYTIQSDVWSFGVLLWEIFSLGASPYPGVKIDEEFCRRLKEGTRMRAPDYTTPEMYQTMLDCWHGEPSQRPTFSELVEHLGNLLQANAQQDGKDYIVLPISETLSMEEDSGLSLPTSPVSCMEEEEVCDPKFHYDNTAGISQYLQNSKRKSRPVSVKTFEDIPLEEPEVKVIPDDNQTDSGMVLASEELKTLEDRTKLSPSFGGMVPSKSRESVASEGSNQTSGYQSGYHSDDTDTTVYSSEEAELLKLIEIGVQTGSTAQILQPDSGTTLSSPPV

SMILES	inhibition of growth at 10 µM (T47D) [%]	inhibition of growth at 10 µM (A549) [%]	inhibition of growth at 10 µM (BT-549) [%]	inhibition of growth at 10 µM (OVCAR-8) [%]	inhibition of growth at 10 µM (SK-MEL-2) [%]	inhibition of growth at 10 µM (NCI-H23) [%]	inhibition of growth at 10 µM (UACC-257) [%]	inhibition of growth at 10 µM (NCI-H460) [%]	inhibition of growth at 10 µM (NCI-H322M) [%]	inhibition of growth at 10 µM (K562) [%]	inhibition of growth at 10 µM (SW-620) [%]	inhibition of growth at 10 µM (HOP-92) [%]	inhibition of growth at 10 µM (MDA-MB-435) [%]	inhibition of growth at 10 µM (NCI-H226) [%]	inhibition of growth at 10 µM (SK-MEL-5) [%]	inhibition of growth at 10 µM (TK-10) [%]	inhibition of growth at 10 µM (OVCAR-5) [%]	inhibition of growth at 10 µM (RXF 393) [%]	inhibition of growth at 10 µM (KM12) [%]	inhibition of growth at 10 µM (SF-539) [%]	other results
Cc1nc2c(cnn2-c2ccccc2)c(=O)n1-c1ccc(NC(=O)c2ccc([N+](=O)[O-])cc2)cc1	66.5	33	48.8	34.1	29.3	50.6	50.8	26.4	17.2	68.8	< 15	< 15	33.6	50.8	82.4	31.5	< 15	26.4	20.4	18.7	inhibition of growth at 10 µM (RPMI-8226): 47.7%; inhibition of growth at 10 µM (EKVX): 69.3%; inhibition of growth at 10 µM (SK-OV-3): < 15%; inhibition of growth at 10 µM (U-251): < 15%; inhibition of growth at 10 µM (NCI/ADR-RES): 47.2%
Cc1ccc(C(=O)Nc2ccc(-n3c(C)nc4c(cnn4-c4ccccc4)c3=O)cc2)cc1	65.4	34.2	40.8	23.2	21.7	46.5	58	24.6	< 15	68.8	< 15	< 15	29.4	45.2	93	17.7	< 15	< 15	22.5	18.6	IC50 (MDA-MB-468): 16 µM; IC50 [1]: 0.261 µM; selectivity ratio [2]: 3.63; IC50 at 72 h [3]: 58.2 µM; inhibition of growth at 10 µM (RPMI-8226): 41.6%; inhibition of growth at 10 µM (EKVX): 69.5%; inhibition of growth at 10 µM (SK-OV-3): < 15%; inhibition of growth at 10 µM (U-251): < 15%; inhibition of growth at 10 µM (NCI/ADR-RES): 47.3%
Cc1nc2c(cnn2-c2ccccc2)c(=O)n1-c1ccc(NC(=O)c2ccco2)cc1	34	< 15	< 15	< 15	< 15	< 15	< 15	< 15	< 15	30.1	< 15	< 15	< 15	< 15	23.1	< 15	< 15	< 15	< 15	< 15	inhibition of growth at 10 µM (RPMI-8226): 26.1%; inhibition of growth at 10 µM (EKVX): 26.9%; inhibition of growth at 10 µM (SK-OV-3): < 15%; inhibition of growth at 10 µM (U-251): < 15%; inhibition of growth at 10 µM (NCI/ADR-RES): < 15%
Cc1nc2c(cnn2-c2ccccc2)c(=O)n1-c1ccc(/N=C2\C(=O)Nc3ccccc32)cc1	38.3	< 15	22.1	24.8	< 15	30.7	29.3	< 15	< 15	34.4	< 15	17.6	< 15	24.7	42.9	< 15	< 15	29	< 15	20.9	inhibition of growth at 10 µM (RPMI-8226): 36.5%; inhibition of growth at 10 µM (EKVX): 52.1%; inhibition of growth at 10 µM (SK-OV-3): 19.6%; inhibition of growth at 10 µM (U-251): 39.6%; inhibition of growth at 10 µM (NCI/ADR-RES): < 15%
